Results published in ChEMBL document CHEMBL1124774, “Synthesis and biological activity of some derivatives of rifamycin P” (1990).
Values after ≈ are worked out from the molar mass of the structure shown.

How the values were obtained:
Escherichia coli = test: In vitro antibacterial activity of compound against Escherichia coli SKF 12140; assay type: functional
Streptococcus pneumoniae = test: In vitro antibacterial activity of compound against Streptococcus pneumoniae UC 41; assay type: functional
In short: (§1)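 Streptococcal MICs were run by twofold microdilution in Todd-Hewitt broth over 128-0.0001 µg/mL. Inoculum was 10^4 cfu/mL, with incubation at 37 °C for 18-24 h.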

[1] = tested on: Staphylococcus epidermidis; test: In vitro antibacterial activity of compound against Staphylococcus epidermidis ATCC 12228; assay type: functional
In short: (§2)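 Twofold microdilution MIC in Iso-Sensitest broth over 128-0.0001 µg/mL. Inoculum was 10^4 cfu/mL, with incubation at 37 °C for 18-24 h.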

Pseudomonas aeruginosa = test: In vitro antibacterial activity of compound against Pseudomonas aeruginosa ATCC 10145; assay type: functional; in short: as §2
Enterococcus faecalis = test: In vitro antibacterial activity of compound against Streptococcus faecalis ATCC 7080.; assay type: functional; in short: as §2
Mycobacterium avium [2] = test: Minimum inhibitory concentration of compound against 20 Mycobacterium avium complex (MAC) clinical isolates
Mycobacterium avium [3] = test: 50% inhibition of the 20 Mycobacterium (MAC) avium complex clinical isolates; assay type: functional
In short: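 Agar-dilution MICs, 2-fold dilutions over 128-0.0001 μg/mL, on Middlebrook 7H10 agar with 2% glycerol and 10% OADC. Organisms from Loevenstein-Jensen slants were grown in 7H9 broth with 0.5% Tween and 10% OADC, adjusted to McFarland no. 1, and spotted with a multipoint inoculator. Plates were sealed and incubated at 22, 30 or 37 °C for 4-20 days depending on strain.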

Streptococcus pyogenes [4] = test: In vitro antibacterial activity of compound against Streptococcus pyogenes C 203 SKF 13400; assay type: functional; in short: as §1
Streptococcus pyogenes [5] = test: Minimum inhibitory concentration of compound against Streptococcus pyogenus septicemia in the mouse; assay type: functional
Staphylococcus aureus = test: In vitro antibacterial activity of compound against Staphylococcus aureus Tour L 165; assay type: functional; in short: as §2
Mycobacterium avium [6] = test: 90% inhibition of the 20 Mycobacterium avium complex (MAC) clinical isolates
Streptococcus pyogenes [7] = test: Inhibitory concentration of compound against Streptococcus pyogenus septicemia in the mouse, administarted in subcutaneous route; assay type: functional; conditions: sc
In short: (§3)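 Male and female CD1 mice (18-22 g) were infected ip with S. pyogenes C203, with the challenge set so untreated mice died within 48 h. Groups of five received a single treatment immediately after infection. ED50 was calculated from the percentage surviving at each dose on day 10.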

Streptococcus pyogenes [8] = test: Inhibitory concentration of compound against Streptococcus pyogenus septicemia in the mouse, administarted in OS route; assay type: functional; in short: as §3
Klebsiella pneumoniae = test: In vitro antibacterial activity of compound against Klebsiella pneumoniae ISM; assay type: functional
Neisseria gonorrhoeae = test: In vitro antibacterial activity of compound against Neisseria gonorrhoeae ISM 68/126; assay type: functional
Proteus vulgaris = test: In vitro antibacterial activity of compound against Proteus vulgaris X19H ATCC 881; assay type: functional
Haemophilus influenzae = test: In vitro antibacterial activity of compound against Haemophilus influenzae ATCC 19418; assay type: functional
[9] = tested on: Mycobacterium tuberculosis; test: In vitro antibacterial activity of compound against Mycobacterium tuberculosis H37Rv ATCC 9660; assay type: functional

Compound | MIC (Escherichia coli) [µg/mL] | MIC (Streptococcus pneumoniae) [µg/mL] | MIC [1] [µg/mL] | MIC (Pseudomonas aeruginosa) [µg/mL] | MIC (Enterococcus faecalis) [µg/mL] | MIC (Mycobacterium avium [2]) [µg/mL] | MIC50 (Mycobacterium avium [3]) [µg/mL] | MIC (Streptococcus pyogenes [4]) [µg/mL] | MIC (Streptococcus pyogenes [5]) [µg/mL] | MIC (Staphylococcus aureus) [µg/mL] | MIC90 (Mycobacterium avium [6]) [µg/mL] | ED50 (Streptococcus pyogenes [7]) [mg/kg] | ED50 (Streptococcus pyogenes [8]) [mg/kg] | MIC (Klebsiella pneumoniae) [µg/mL] | MIC (Neisseria gonorrhoeae) [µg/mL] | MIC (Proteus vulgaris) [µg/mL] | MIC (Haemophilus influenzae) [µg/mL] | MIC [9] [µg/mL]
CCCCN(CCCC)c1nc2c(s1)c1c(O)c3c(O)c(C)c4c(c32)C(=O)C(C)(O/C=C/C(OC)C(C)C(OC(C)=O)C(C)C(O)C(C)C(O)C(C)/C=C/C=C(/C)C(=O)N1)O4 (stereo not drawn) | > 128 | 0.063 (≈ 0.0727 µM) | 0.125 (≈ 0.144 µM) | > 128 | 4 (≈ 4.62 µM) | 0.25 (≈ 0.289 µM) | 1 (≈ 1.15 µM) | 0.125 (≈ 0.144 µM) | 0.125 (≈ 0.144 µM) | 0.063 (≈ 0.0727 µM) | 2 (≈ 2.31 µM) | 1.62 | 1.23 | > 128 | 2 (≈ 2.31 µM) | > 128 | 1 (≈ 1.15 µM) | 
COC1/C=C/OC2(C)Oc3c(C)c(O)c4c(O)c(c5sc(N6CCN(Cc7ccccc7)CC6)nc5c4c3C2=O)NC(=O)/C(C)=C\C=C\C(C)C(O)C(C)C(O)C(C)C(OC(C)=O)C1C (stereo not drawn) | 32 (≈ 35 µM) | 0.063 (≈ 0.069 µM) | 0.063 (≈ 0.069 µM) | 16 (≈ 17.5 µM) | 1 (≈ 1.1 µM) |  |  | 0.063 (≈ 0.069 µM) |  | 0.008 (≈ 0.00876 µM) |  |  |  | 64 (≈ 70.1 µM) | 0.125 (≈ 0.137 µM) | 32 (≈ 35 µM) | 0.125 (≈ 0.137 µM) | 0.125 (≈ 0.137 µM)
CCNc1nc2c(s1)c1c(O)c3c(O)c(C)c4c(c32)C(=O)C(C)(O/C=C/C(OC)C(C)C(OC(C)=O)C(C)C(O)C(C)C(O)C(C)/C=C/C=C(/C)C(=O)N1)O4 (stereo not drawn) | 16 (≈ 20.5 µM) | 0.063 (≈ 0.0806 µM) | 0.032 (≈ 0.0409 µM) | 4 (≈ 5.12 µM) | 1 (≈ 1.28 µM) | 8 (≈ 10.2 µM) | 32 (≈ 40.9 µM) | 0.063 (≈ 0.0806 µM) | 0.063 (≈ 0.0806 µM) | 0.063 (≈ 0.0806 µM) | 64 (≈ 81.8 µM) |  | > 4 | 32 (≈ 40.9 µM) | 0.125 (≈ 0.16 µM) | 8 (≈ 10.2 µM) | 0.125 (≈ 0.16 µM) | 0.125 (≈ 0.16 µM)
COC1/C=C/OC2(C)Oc3c(C)c(O)c4c(O)c(c5sc(N6CCOCC6)nc5c4c3C2=O)NC(=O)/C(C)=C\C=C\C(C)C(O)C(C)C(O)C(C)C(OC(C)=O)C1C (stereo not drawn) | 16 (≈ 19.4 µM) | 0.016 (≈ 0.0194 µM) | 0.063 (≈ 0.0765 µM) | 16 (≈ 19.4 µM) | 1 (≈ 1.21 µM) | > 16 | 32 (≈ 38.8 µM) | 0.032 (≈ 0.0388 µM) |  | 0.002 (≈ 0.00243 µM) | 128 (≈ 155 µM) |  |  | 32 (≈ 38.8 µM) | 0.125 (≈ 0.152 µM) | 8 (≈ 9.71 µM) | 0.5 (≈ 0.607 µM) | 2 (≈ 2.43 µM)
CCCCNc1nc2c(s1)c1c(O)c3c(O)c(C)c4c(c32)C(=O)C(C)(O/C=C/C(OC)C(C)C(OC(C)=O)C(C)C(O)C(C)C(O)C(C)/C=C/C=C(/C)C(=O)N1)O4 (stereo not drawn) | 16 (≈ 19.8 µM) | 0.063 (≈ 0.0778 µM) | 0.016 (≈ 0.0198 µM) | 8 (≈ 9.88 µM) | 1 (≈ 1.23 µM) | 2 (≈ 2.47 µM) | 32 (≈ 39.5 µM) | 0.063 (≈ 0.0778 µM) | 0.063 (≈ 0.0778 µM) | 0.032 (≈ 0.0395 µM) | 64 (≈ 79 µM) | 6.6 | > 10 | 64 (≈ 79 µM) | 0.125 (≈ 0.154 µM) | 16 (≈ 19.8 µM) | 0.125 (≈ 0.154 µM) | 
